{
  "source": "ChEMBL document CHEMBL2010769",
  "about": "“Synthesis and antiviral activity of 6-deoxycyclopropavir, a new prodrug of cyclopropavir” (Bioorg Med Chem, 2012)",
  "key": {"Murid betaherpesvirus 1 [1]": {"system": "Murid betaherpesvirus 1", "assay": "Antiviral activity against MCMV infected in BALB/c mouse assessed as decrease in virus-induced mortality at 50 mg/kg, po qd for 5 days administered 48 hrs after viral infection (reference value: 100%)", "assay_type": "functional", "design": "scale not given: the % may be the effect or the level left", "in_short": "(§1)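 Female BALB/c mice (3 weeks, 15/group) were inoculated ip with MCMV Smith at about LD90. Oral dosing of 0.2 mL in 0.4% CMC ran once daily for 5 days, starting 24 or 48 h post-inoculation. Mice were observed daily for 21 days. Mortality was compared with CMC placebo by Fisher's exact test.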"}, "Murid betaherpesvirus 1 [2]": {"system": "Murid betaherpesvirus 1", "assay": "Antiviral activity against MCMV infected in BALB/c mouse assessed as decrease in virus-induced mean day of death at 5.6 mg/kg, po qd for 5 days administered 24 hrs after viral infection (reference value: 4.9 +/- 0.7 days)", "assay_type": "functional"}, "Murid betaherpesvirus 1 [3]": {"system": "Murid betaherpesvirus 1", "assay": "Antiviral activity against MCMV infected in BALB/c mouse assessed as decrease in virus-induced mean day of death at 16.7 mg/kg, po qd for 5 days administered 48 hrs after viral infection (reference value: 5.1 +/- 0.9 days)", "assay_type": "functional"}, "Murid betaherpesvirus 1 [4]": {"system": "Murid betaherpesvirus 1", "assay": "Antiviral activity against MCMV infected in BALB/c mouse assessed as decrease in virus-induced mortality at 50 mg/kg, po qd for 5 days administered 24 hrs after viral infection (reference value: 67%)", "assay_type": "functional", "design": "scale not given: the % may be the effect or the level left", "in_short": "as §1"}, "Murid betaherpesvirus 1 [5]": {"system": "Murid betaherpesvirus 1", "assay": "Antiviral activity against MCMV infected in BALB/c mouse assessed as decrease in virus-induced mortality at 16.7 mg/kg, po qd for 5 days administered 24 hrs after viral infection (reference value: 67%)", "assay_type": "functional", "design": "scale not given: the % may be the effect or the level left", "in_short": "as §1"}, "Murid betaherpesvirus 1 [6]": {"system": "Murid betaherpesvirus 1", "assay": "Antiviral activity against MCMV infected in BALB/c mouse assessed as decrease in virus-induced mortality at 16.7 mg/kg, po qd for 5 days administered 48 hrs after viral infection (reference value: 100%)", "assay_type": "functional", "design": "scale not given: the % may be the effect or the level left", "in_short": "as §1"}, "Murid betaherpesvirus 1 [7]": {"system": "Murid betaherpesvirus 1", "assay": "Antiviral activity against MCMV infected in BALB/c mouse assessed as decrease in virus-induced mean day of death at 50 mg/kg, po qd for 5 days administered 24 hrs after viral infection (reference value: 4.9 +/- 0.7 days)", "assay_type": "functional"}, "Murid betaherpesvirus 1 [8]": {"system": "Murid betaherpesvirus 1", "assay": "Antiviral activity against MCMV infected in BALB/c mouse assessed as decrease in virus-induced mean day of death at 16.7 mg/kg, po qd for 5 days administered 24 hrs after viral infection (reference value: 4.9 +/- 0.7 days)", "assay_type": "functional"}, "Murid betaherpesvirus 1 [9]": {"system": "Murid betaherpesvirus 1", "assay": "Antiviral activity against MCMV infected in BALB/c mouse assessed as decrease in virus-induced mean day of death at 50 mg/kg, po qd for 5 days administered 48 hrs after viral infection (reference value: 5.1 +/- 0.9 days)", "assay_type": "functional"}, "Murid betaherpesvirus 1 [10]": {"system": "Murid betaherpesvirus 1", "assay": "Antiviral activity against MCMV infected in BALB/c mouse assessed as decrease in virus-induced mortality at 5.6 mg/kg, po qd for 5 days administered 48 hrs after viral infection (reference value: 100%)", "assay_type": "functional", "design": "scale not given: the % may be the effect or the level left", "in_short": "as §1"}, "Murid betaherpesvirus 1 [11]": {"system": "Murid betaherpesvirus 1", "assay": "Antiviral activity against MCMV infected in BALB/c mouse assessed as decrease in virus-induced mortality at 5.6 mg/kg, po qd for 5 days administered 24 hrs after viral infection (reference value: 67%)", "assay_type": "functional", "design": "scale not given: the % may be the effect or the level left", "in_short": "as §1"}, "Murid betaherpesvirus 1 [12]": {"system": "Murid betaherpesvirus 1", "assay": "Antiviral activity against MCMV infected in BALB/c mouse assessed as decrease in virus-induced mean day of death at 5.6 mg/kg, po qd for 5 days administered 48 hrs after viral infection (reference value: 5.1 +/- 0.9 days)", "assay_type": "functional"}, "Murid betaherpesvirus 1 [13]": {"system": "Murid betaherpesvirus 1", "assay": "Antiviral activity against MCMV infected in SCID mouse assessed as log10 reduction in viral titer in liver at 10 mg/kg, po relative to control", "assay_type": "functional"}, "Murid betaherpesvirus 1 [14]": {"system": "Murid betaherpesvirus 1", "assay": "Antiviral activity against MCMV infected in SCID mouse assessed as log10 reduction in viral titer in kidney at 10 mg/kg, po relative to control", "assay_type": "functional"}, "Murid betaherpesvirus 1 [15]": {"system": "Murid betaherpesvirus 1", "assay": "Antiviral activity against MCMV infected in SCID mouse assessed as log10 reduction in viral titer in lung at 10 mg/kg, po relative to control", "assay_type": "functional"}, "Murid betaherpesvirus 1 [16]": {"system": "Murid betaherpesvirus 1", "assay": "Antiviral activity against MCMV infected in SCID mouse assessed as log10 reduction in viral titer in spleen at 10 mg/kg, po relative to control", "assay_type": "functional"}, "Human betaherpesvirus 5 [17]": {"system": "Human betaherpesvirus 5", "assay": "Antiviral activity against HCMV Toledo infected in human thymus/liver tissue xenografted in SCID mouse assessed as mean log10 genome equivalents/animal at 20 mg/kg, po qd for 14 days by RT-PCR analysis (reference value: 3.50 +/- 0.878)", "assay_type": "functional, strain Toledo"}, "Human betaherpesvirus 5 [18]": {"system": "Human betaherpesvirus 5", "assay": "Antiviral activity against HCMV Toledo infected in human thymus/liver tissue xenografted in SCID mouse assessed as decrease in viral infection at 20 mg/kg, po qd for 28 days by RT-PCR analysis (reference value: 92%)", "assay_type": "functional, strain Toledo", "design": "scale not given: the % may be the effect or the level left"}, "Human betaherpesvirus 5 [19]": {"system": "Human betaherpesvirus 5", "assay": "Antiviral activity against HCMV Toledo infected in human thymus/liver tissue xenografted in SCID mouse assessed as mean log10 genome equivalents/animal at 20 mg/kg, po qd for 28 days measured on day 35 by RT-PCR analysis (reference value: 3.28 +/- 1.422)", "assay_type": "functional, strain Toledo"}, "Human betaherpesvirus 5 [20]": {"system": "Human betaherpesvirus 5", "assay": "Antiviral activity against HCMV Toledo infected in human thymus/liver tissue xenografted in SCID mouse assessed as mean log10 genome equivalents/animal at 20 mg/kg, po qd for 28 days by RT-PCR analysis (reference value: 3.73 +/- 0.784)", "assay_type": "functional, strain Toledo"}, "Human betaherpesvirus 5 [21]": {"system": "Human betaherpesvirus 5", "assay": "Antiviral activity against HCMV Toledo infected in human thymus/liver tissue xenografted in SCID mouse assessed as decrease in viral infection at 20 mg/kg, po qd for 14 days by RT-PCR analysis (reference value: 92%)", "assay_type": "functional, strain Toledo", "design": "scale not given: the % may be the effect or the level left"}, "Human betaherpesvirus 5 [22]": {"system": "Human betaherpesvirus 5", "assay": "Antiviral activity against HCMV Toledo infected in human thymus/liver tissue xenografted in SCID mouse assessed as mean log10 genome equivalents/animal at 20 mg/kg, po qd for 21 days by RT-PCR analysis (reference value: 3.82 +/- 1.24)", "assay_type": "functional, strain Toledo"}, "Human betaherpesvirus 5 [23]": {"system": "Human betaherpesvirus 5", "assay": "Antiviral activity against HCMV Toledo infected in human thymus/liver tissue xenografted in SCID mouse assessed as decrease in viral infection at 20 mg/kg, po qd for 28 days measured on day 35 by RT-PCR analysis (reference value: 67%)", "assay_type": "functional, strain Toledo", "design": "scale not given: the % may be the effect or the level left"}, "Human betaherpesvirus 5 [24]": {"system": "Human betaherpesvirus 5", "assay": "Antiviral activity against HCMV Toledo infected in human thymus/liver tissue xenografted in SCID mouse assessed as decrease in viral infection at 20 mg/kg, po qd for 21 days by RT-PCR analysis (reference value: 92%)", "assay_type": "functional, strain Toledo", "design": "scale not given: the % may be the effect or the level left"}},
  "data": [
    {"smiles": "Nc1nc2c(ncn2COC(CO)CO)c(=O)[nH]1", "note": "[GANCICLOVIR]", "values": [
      {"measurement": "Activity", "setting": "Murid betaherpesvirus 1 [1]", "result": 20, "unit": "%"},
      {"measurement": "Activity", "setting": "Murid betaherpesvirus 1 [2]", "result": 6.8, "unit": "days"},
      {"measurement": "Activity", "setting": "Murid betaherpesvirus 1 [3]", "result": 7.3, "unit": "days"},
      {"measurement": "Activity", "setting": "Murid betaherpesvirus 1 [4]", "result": 7, "unit": "%"},
      {"measurement": "Activity", "setting": "Murid betaherpesvirus 1 [5]", "result": 20, "unit": "%"},
      {"measurement": "Activity", "setting": "Murid betaherpesvirus 1 [6]", "result": 53, "unit": "%"},
      {"measurement": "Activity", "setting": "Murid betaherpesvirus 1 [7]", "result": 6, "unit": "days"},
      {"measurement": "Activity", "setting": "Murid betaherpesvirus 1 [8]", "result": 6.3, "unit": "days"},
      {"measurement": "Activity", "setting": "Murid betaherpesvirus 1 [9]", "result": 5.7, "unit": "days"},
      {"measurement": "Activity", "setting": "Murid betaherpesvirus 1 [10]", "result": 93, "unit": "%"},
      {"measurement": "Activity", "setting": "Murid betaherpesvirus 1 [11]", "result": 87, "unit": "%"},
      {"measurement": "Activity", "setting": "Murid betaherpesvirus 1 [12]", "result": 6.4, "unit": "days"}
    ]},
    {"smiles": "Nc1nc2c(ncn2/C=C2/CC2(CO)CO)c(=O)[nH]1", "note": "[FILOCICLOVIR]", "values": [
      {"measurement": "FC", "setting": "Murid betaherpesvirus 1 [13]", "result": 2},
      {"measurement": "FC", "setting": "Murid betaherpesvirus 1 [14]", "result": 2},
      {"measurement": "FC", "setting": "Murid betaherpesvirus 1 [15]", "result": 2},
      {"measurement": "FC", "setting": "Murid betaherpesvirus 1 [16]", "result": 2}
    ]},
    {"smiles": "Nc1ccn(C[C@@H](CO)OCP(=O)(O)O)c(=O)n1.O.O", "note": "[CIDOFOVIR]", "values": [
      {"measurement": "Activity", "setting": "Human betaherpesvirus 5 [17]", "result": 2.47},
      {"measurement": "Activity", "setting": "Human betaherpesvirus 5 [18]", "result": 50, "unit": "%"},
      {"measurement": "Activity", "setting": "Human betaherpesvirus 5 [19]", "result": 1.59},
      {"measurement": "Activity", "setting": "Human betaherpesvirus 5 [20]", "result": 2.08},
      {"measurement": "Activity", "setting": "Human betaherpesvirus 5 [21]", "result": 82, "unit": "%"},
      {"measurement": "Activity", "setting": "Human betaherpesvirus 5 [22]", "result": 2.83},
      {"measurement": "Activity", "setting": "Human betaherpesvirus 5 [23]", "result": 0, "unit": "%"},
      {"measurement": "Activity", "setting": "Human betaherpesvirus 5 [24]", "result": 100, "unit": "%"}
    ]}
  ]
}
